Measurements of several laboratories.
Target: RAC-alpha serine/threonine-protein kinase (AKT1, Homo sapiens, UniProt P31749)

Nc1nc(NC2CCCCC2)sc1C(=O)c1ccccc1 — remaining activity (enzyme activity; inhibitor; 10 µM): 85%
FC(F)(F)Oc1cccc(-c2cnc3ccc(-c4ccncc4)nn23)c1 — activity vs control (enzyme activity; inhibitor; radiometric; 5 µM): 104%
CNCc1ccccc1-c1csc([C@@H](C)Nc2nc(C)nc3cc(OC)c(OC)cc23)c1 — remaining binding (cell-free assay; competition with immobilised ligand; 1 µM): 100%
Oc1ccc(-c2nc(-c3ccncc3)c(-c3ccc(F)cc3)[nH]2)cc1 — remaining signal (cell-free assay; 0.5 µM): 101%
Cc1sc(C(=O)NC2COC2)cc1-n1cc(NC(=O)Nc2c(F)cccc2Cl)cn1 — remaining activity (enzyme activity; inhibitor; 10 µM): 105%
CNC(=O)c1cc(Oc2ccc(NC(=O)Nc3ccc(Cl)c(C(F)(F)F)c3)cc2)ccn1 — inhibition (enzyme activity; inhibitor; 10 µM): -3%
C[C@@H]1CN(c2cc(-c3nn(C)c4ccc(OC5(C)CC5)cc34)ncn2)C[C@H](C)O1 — remaining binding (cell-free assay; competition with immobilised ligand; 1 µM): 100%
Cc1cnc(NC2CCOCC2)nc1-n1cnc(C(=O)NC(CN)c2cc(F)cc(Cl)c2)c1 (stereo not drawn) — remaining activity (enzyme activity; inhibitor; radiometric; 1 µM): 89%
O=C(CSc1nc2nccnc2c(=O)n1CCc1ccccc1)Nc1nccs1 — inhibition (enzyme activity; inhibitor; 10 µM): 4%
Nc1ncnc2occ(-c3ccc(NC(=O)Nc4cc(C(F)(F)F)ccc4F)cc3)c12 — remaining signal (cell-free assay; inhibitor; 20 µM): 100%
Cn1c(=O)n(-c2ccc(C(C)(C)C#N)cc2)c2c3cc(-c4cnc5ccccc5c4)ccc3ncc21 — remaining activity (enzyme activity; inhibitor; 10 µM): 126%
CC(C)c1ccc(NC(=O)c2cccs2)c(-c2nc3ccccc3[nH]c2=O)c1 — activity vs control (enzyme activity; inhibitor; 1 µM): 120%
COc1cc(Nc2cnc(C#N)c(O[C@H](C)CN(C)C)n2)ncc1-c1cnn(C)c1 — remaining activity (enzyme activity; inhibitor; radiometric; 1 µM): 98%
O=C1NC(=O)c2cc(Nc3ccc(F)cc3)c(Nc3ccc(F)cc3)cc21 — remaining signal (cell-free assay; 0.5 µM): 94.8%
Cc1ccc(Nc2nccc(N(C)c3ccc4c(C)n(C)nc4c3)n2)cc1S(N)(=O)=O — inhibition (enzyme activity; inhibitor; 0.3 µM): -7%
CN(C)C1CCN(CC#Cc2nn(C3CCCC3)c3nc(NCc4ccccc4)ncc23)C1 (stereo not drawn) — inhibition (enzyme activity; inhibitor; FRET; 10 µM): 7%
CCN(CC)c1ccc(C2=NNC(=O)CC2C)cc1[N+](=O)[O-] (stereo not drawn) — remaining activity (enzyme activity; inhibitor; 10 µM): 81%
COCCOc1nc(-c2ccc(Cl)nc2)nc2c1CN(C(=O)c1ncn3ccccc13)CC2 — remaining binding (cell-free assay; competition with immobilised ligand; 0.1 µM): 82%
CNc1cccc2cc(C(=O)Nc3ccc(C(=O)O)cc3)c(=O)[nH]c12 — inhibition (enzyme activity; inhibitor; 10 µM): 2.2%
CC(C)(C)c1nc2c(s1)c1nc(N)ncc1c1ccc(NS(=O)(=O)c3c(F)cccc3F)c(F)c12 — remaining activity (enzyme activity; inhibitor; radiometric; 1 µM): 88%
O=C(Nc1cnn(-c2csc(C(=O)NC3COC3)c2)c1)Nc1c(F)cccc1Cl — remaining activity (enzyme activity; inhibitor; 5 µM): 105%
Cn1cnc(Br)c1C1=CN(c2ncnc3[nH]cnc23)CCS1 — inhibition (enzyme activity; inhibitor; radiometric; 2 µM): 84.3%
COc1ccc2c(c1)O[C@@H](c1ccc(OC)c(OC)c1)C[C@H]2NC(=O)C1(c2ccc3c(c2)OC(F)(F)O3)CC1 — remaining binding (cell-free assay; competition with immobilised ligand; 1 µM): 100%
CCCS(=O)(=O)Nc1ccc(F)c(C(=O)c2c[nH]c3ncc(-c4ccc(Cl)cc4)cc23)c1F — inhibition (enzyme activity; inhibitor; 1 µM): < 20%
CCN(CC)CCNC(=O)c1c(C)[nH]c(/C=C2\C(=O)Nc3ccc(F)cc32)c1C — remaining signal (cell-free assay; 0.5 µM): 105%
CC/C(=N\NC(=O)NCc1cccc(O)c1)c1ccc(O)c(C)c1O — inhibition (enzyme activity; inhibitor; 0.1 µM): 0.1%
COc1cc2ncnc(Nc3ccc(Oc4ccccc4)c(C)c3C)c2cc1OC — inhibition (enzyme activity; inhibitor; 1 µM): 2%
CC1=C(C#N)[C@@H](c2ccc3[nH]nc(C)c3c2)C(C#N)=C(c2ccc(Cl)cc2)N1 — remaining binding (cell-free assay; competition with immobilised ligand; 1 µM): 100%
Cn1cncc1C1=CN(c2ncnc3[nH]cnc23)CCS1 — inhibition (enzyme activity; inhibitor; radiometric; 50 nM): 25.1%
Cc1ccc(C(=O)Nc2ccc(CN3CCN(C)CC3)c(C(F)(F)F)c2)cc1C#Cc1cnc2cccnn12 — remaining activity (enzyme activity; inhibitor; 23.5 nM): 65%
Cc1c[nH]c2nccc(Oc3c(F)cc(Nc4cc(Cl)nc(N)n4)cc3F)c12 — remaining binding (cell-free assay; competition with immobilised ligand; 0.1 µM): 100%
CN1CC(Oc2cnc(C#N)cc2-c2ccn3nc(NC(=O)C4CC4)cc3c2)C1 — inhibition (enzyme activity; inhibitor; 1 µM): -4%
CCc1ccccc1C(=O)Nc1n[nH]c2c(C)c(F)c(C3C(C#N)=C(C)N(C)C(C)=C3C#N)cc12 — remaining binding (cell-free assay; competition with immobilised ligand; 1 µM): 75%
CSc1nc(C)c(-c2ccnc(Nc3ccc(N4CCOCC4)cc3)c2)[nH]1 — inhibition (enzyme activity; inhibitor; 10 µM): -2.9%
O=C1CCc2cc(Nc3cc(OC4CCOCC4)c([N+](=O)[O-])cc3Cl)ccc2N1 — remaining binding (cell-free assay; competition with immobilised ligand; 1 µM): 98%
O=S(=O)(NCCNC/C=C/c1ccc(Br)cc1)c1cccc2cnccc12 — remaining signal (cell-free assay; 0.5 µM): 41.6%
